Source: ChEMBL document CHEMBL1154200, “Steroidal glycosides from Agave utahensis and their cytotoxic activity” (J Nat Prod, 2009)
≈ marks a conversion by molar mass, not a printed value. Calls of active or inactive are those of the source. The calls are words filed in the database; no cut-off is given here.

Experiments:
[1] = test system: HL-60; experiment: Cytotoxicity against human HL60 cells at 10 ug/mL after 72 hrs by MTT assay
[2] = test system: HL-60; experiment: Cytotoxicity against human HL60 cells after 72 hrs by MTT assay; type: functional, cell-based; settings: HL-60, 72 h
Summary of the method: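 HL-60 cells kept in RPMI 1640 with heat-inactivated 10% FBS, penicillin and streptomycin. Seeded at 4 × 10^4 cells/mL and preincubated 24 h at 37 °C in air/CO2 (19:1). Sample added in EtOH-H2O (1:1) to final 0.1-10 µg/mL, vehicle alone in controls. Incubated 72 h more, growth read by modified MTT (Sargent and Taylor). IC50 taken from dose-response curve. Triplicate.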

[3] = test system: HL-60; experiment: Induction of DNA fragmentation in human HL60 cells at 20 ug/ml after 18 hrs by agarose gel electrophoresis; type: functional, cell-based
Summary of the method: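 HL-60 cells treated 18 h at 37 °C at 0, 10 or 20 µg/mL, with 10 µg/mL etoposide as reference. Genomic DNA extracted from 2 × 10^6 cells by kit with RNase A step. Run on 2% agarose in 40 mM Tris-acetate (pH 7.4) at 50 V for 1 h. Ladder pattern viewed under UV.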

[4] = test system: HL-60; experiment: Induction of apoptosis in human HL60 cells assessed as caspase-3 activation at 20 ug/ml after 6 hrs; type: functional, cell-based
Summary of the method: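 HL-60 cells (2 × 10^6) treated 6 h at 37 °C at 0, 10 or 20 µg/mL, with 10 µg/mL etoposide as reference, then lysed on ice. Lysate equivalent to 200 µg protein mixed with reaction buffer containing DEVD-pNA. Incubated 2 h at 37 °C, released pNA read at 405 nm. Mean ± SE of triplicates.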

[5] = test system: HL-60; experiment: Induction of apoptosis in human HL60 cells by morphology study; type: functional, cell-based

Row | SMILES | Activity [1] | IC50 [2] [µg/mL] | Activity [5] | further results
1 | CO[C@]1(CC[C@@H](C)CO[C@@H]2O[C@H](CO)[C@@H](O)[C@H](O)[C@H]2O)O[C@H]2C[C@H]3[C@@H]4CC[C@@H]5C[C@@H](O[C@@H]6O[C@H](CO)[C@@H](O[C@@H]7O[C@H](CO)[C@@H](O)[C@H](O)[C@H]7O)[C@H](O)[C@H]6O)CC[C@]5(C)[C@H]4CC[C@]3(C)[C@H]2[C@@H]1C | inactive |  |  | 
2 | C[C@@H]1CC[C@@]2(OC1)O[C@H]1C[C@H]3[C@@H]4CC[C@@H]5C[C@@H](O[C@@H]6O[C@H](CO)[C@@H](O[C@@H]7O[C@H](CO)[C@@H](O)[C@H](O)[C@H]7O)[C@H](O)[C@H]6O)CC[C@]5(C)[C@H]4CC[C@]3(C)[C@H]1[C@@H]2C |  | 4.9 (≈ 6.61 µM) | Active | Activity [3]: Active; Activity [4]: Active
3 | C[C@@H]1CC[C@@]2(OC1)O[C@H]1C[C@H]3[C@@H]4CC[C@@H]5C[C@@H](O[C@@H]6O[C@H](CO)[C@H](O)[C@H](O[C@@H]7O[C@H](CO)[C@@H](O)[C@H](O)[C@H]7O)[C@H]6O)CC[C@]5(C)[C@H]4CC[C@]3(C)[C@H]1[C@@H]2C |  | 7 (≈ 9.45 µM) | inactive | 
4 | C[C@@H]1CC[C@@]2(OC1)O[C@H]1C[C@H]3[C@@H]4CC[C@@H]5C[C@@H](O[C@@H]6O[C@H](CO)[C@H](O[C@@H]7O[C@H](CO)[C@@H](O)[C@H](O)[C@H]7O)[C@H](O)[C@H]6O[C@@H]6O[C@H](CO)[C@@H](O)[C@H](O)[C@H]6O)[C@@H](O)C[C@]5(C)[C@H]4CC[C@]3(C)[C@H]1[C@@H]2C | inactive |  |  | 
5 | C[C@@H]1CC[C@@]2(OC1)O[C@H]1C[C@H]3[C@@H]4CC[C@@H]5C[C@@H](O[C@@H]6O[C@H](CO)[C@H](O[C@@H]7O[C@H](CO)[C@@H](O)[C@H](O)[C@H]7O[C@@H]7O[C@H](CO)[C@@H](O)[C@H](O)[C@H]7O)[C@H](O)[C@H]6O)CC[C@]5(C)[C@H]4CC[C@]3(C)[C@H]1[C@@H]2C |  | 4.9 (≈ 5.43 µM) | Active | Activity [4]: Active
6 | C[C@@H]1CC[C@@]2(OC1)O[C@H]1C[C@H]3[C@@H]4CC[C@@H]5C[C@@H](O[C@@H]6O[C@H](CO)[C@H](O[C@@H]7O[C@H](CO)[C@@H](O)[C@H](O)[C@H]7O[C@@H]7O[C@H](CO)[C@@H](O)[C@H](O)[C@H]7O)[C@H](O)[C@H]6O)[C@@H](O)C[C@]5(C)[C@H]4CC[C@]3(C)[C@H]1[C@@H]2C | inactive |  |  | 
7 | C[C@@H]1CC[C@@]2(OC1)O[C@H]1C[C@H]3[C@@H]4CC[C@@H]5C[C@@H](O[C@@H]6O[C@H](CO)[C@H](O)[C@H](O[C@@H]7O[C@H](CO)[C@@H](O)[C@H](O)[C@H]7O)[C@H]6O)CC[C@]5(C)[C@H]4CC(=O)[C@]3(C)[C@H]1[C@@H]2C | inactive |  |  | 
8 | C[C@@H]1CC[C@@]2(OC1)O[C@H]1C[C@H]3[C@@H]4CC[C@@H]5C[C@@H](O[C@@H]6O[C@H](CO)[C@@H](O[C@@H]7O[C@H](CO)[C@@H](O)[C@H](O)[C@H]7O)[C@H](O)[C@H]6O)[C@@H](O)C[C@]5(C)[C@H]4CC[C@]3(C)[C@H]1[C@@H]2C | inactive |  |  | 
9 | C[C@@H]1CC[C@@]2(OC1)O[C@H]1C[C@H]3[C@@H]4CC[C@@H]5C[C@@H](O[C@@H]6O[C@H](CO)[C@@H](O[C@@H]7O[C@H](CO)[C@@H](O)[C@H](O)[C@H]7O)[C@H](O)[C@H]6O)CC[C@]5(C)[C@H]4CC(=O)[C@]3(C)[C@H]1[C@@H]2C | inactive |  |  | 
